Results as given in ChEMBL document CHEMBL5096220, “Selective Inhibition of the Periodontal Pathogen Porphyromonas gingivalis by Third-Generation Zafirlukast Derivatives” (J Med Chem, 2022).
The source made the active and inactive calls. No cut-off for these calls is given here.

How the values were obtained:
Erythrocyte = test: Hemolytic activity in mouse RBC upto 100 uM incubated for 1 hr; assay type: toxicity, cell-based
Procedure, shortened: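 Murine red blood cells incubated with compound at 3.13 to 100 μM for 1 h at 37 °C. PBS only was the negative control; Triton X-100 (1% v/v) set 100% hemolysis.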

Porphyromonas gingivalis [1] = test: Antibacterial activity against Porphyromonas gingivalis ATCC 33277 assessed as growth inhibition at 100 uM measured after 30 mins by WST-1 assay relative to control; assay type: functional; set-up: scale not given: the % may be the effect or the level left
Procedure, shortened: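 P. gingivalis ATCC 33277 (10^8 cells/well) was grown to log phase in supplemented BHI under anaerobic conditions and incubated 24 h with treatments. WST-1 A405 was read 30 min after reagent addition. Growth inhibition was calculated relative to medium-only cultures, six independent replicates per condition.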

Porphyromonas gingivalis [2] = test: Bactericidal activity against Porphyromonas gingivalis ATCC 33277 assessed as reduction in colony formation at 100 uM measured 24 hrs […] relative to control; assay type: functional; set-up: scale not given: the % may be the effect or the level left; conditions: in the assay text read “CFU assay” for “safranin staining”
Procedure, shortened: (§1)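 P. gingivalis ATCC 33277 (10^8/well) was grown anaerobically in supplemented BHI and treated 24 h at 1, 10 or 100 μM in DMSO. Cultures were diluted 1:400 and plated on blood agar; colonies were counted after 5 days anaerobic incubation. % inhibition was based on CFUs/mL vs medium-only cultures, three independent replicates. Controls: tetracycline 2.81 μM, DMSO.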

Porphyromonas gingivalis [3] = test: Bactericidal activity against Porphyromonas gingivalis ATCC 33277 assessed as reduction in colony formation at 10 uM measured 24 hrs by safranin staining relative to control; assay type: functional; conditions: in the assay text read “CFU assay” for “safranin staining”; procedure, shortened: as §1
Porphyromonas gingivalis [4] = test: Antibiofilm activity against Porphyromonas gingivalis ATCC 33277 assessed as inhibition of biofilm at 50 uM measured after 48 hrs by safranin staining relative to control; assay type: functional; set-up: scale not given: the % may be the effect or the level left
Procedure, shortened: (§2)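 Biofilm formation: P. gingivalis ATCC 33277 (10^8 cells/well) was grown in supplemented BHI under anaerobic conditions with gentle shaking, exposed to 10, 25, 50 or 100 μM for 48 h. Biomass was stained with 0.1% safranin and A492 measured. Biofilm growth % = 100×OD treated/OD DMSO control. Positive controls: tetracycline 2.81 μM.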

Porphyromonas gingivalis [5] = test: Antibiofilm activity against Porphyromonas gingivalis ATCC 33277 assessed as inhibition of biofilm at 25 uM measured after 48 hrs by safranin staining relative to control; assay type: functional; set-up: scale not given: the % may be the effect or the level left; procedure, shortened: as §2
Porphyromonas gingivalis [6] = test: Antibiofilm activity against Porphyromonas gingivalis ATCC 33277 assessed as inhibition of biofilm at 10 uM measured after 48 hrs by safranin staining relative to control; assay type: functional; set-up: scale not given: the % may be the effect or the level left; procedure, shortened: as §2
[7] = Cytotoxicity against human OKF6 cells assessed as reduction in cell viability at 10 uM by Annexin V-FITC/PI staining based flow cytometric analysis relative to control; assay type: toxicity; conditions: okf6, 10 µM
Procedure, shortened: (§3)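 OKF6 keratinocytes were exposed 24 h to 10 or 100 μM. Apoptosis/necrosis was assessed by FITC-Annexin V staining and flow cytometry, ≥10,000 events per condition, in duplicate across two independent experiments. Controls: medium, 1% DMSO, staurosporine 8 μM.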

[8] = Cytotoxicity against human OKF6 cells assessed as reduction in cell viability at 100 uM by Annexin V-FITC/PI staining based flow cytometric analysis relative to control; assay type: toxicity; conditions: okf6, 100 µM; procedure, shortened: as §3
[9] = Cytotoxicity against human OKF6 cells assessed as morphological change at 100 uM […]; assay type: toxicity, cell-based; conditions: okf6, 100 µM
Procedure, shortened: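 OKF6 oral keratinocytes were treated 24 h at 10 or 100 μM. Cell morphology and density were examined by microscopy across the entire well. Controls: medium, 1% DMSO, staurosporine 8 μM.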

HepG2 = test: Cytotoxicity against human HepG2 cells assessed as cell survival rate at upto 31.3 to 62.6 microg/ml measured after 24 hrs by resazurin dye based analysis relative to control; assay type: functional; conditions: dose 31.3-62.6 µg/ml, at 31.3 to 62.6 µg/mL
Procedure, shortened: (§4)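 HEK-293 and HepG2 cells were maintained in DMEM with 10% FBS and 1% Pen/Strep at 37 °C, 5% CO2. Compounds were tested over 0–62.6 μg/mL. Survival values above 100% were normalized to 100%.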

Porphyromonas gingivalis [10] = test: Antibacterial activity against Porphyromonas gingivalis assessed as reduction of CFU at 10 uM incubated for 5 days measured by […]; assay type: functional, organism-based; conditions: time 5.0 day; procedure, shortened: as §1
Porphyromonas gingivalis [11] = test: Antibacterial activity against Porphyromonas gingivalis ATCC 33277 assessed as growth inhibition at 25 uM measured after 24 hrs by WST-1 assay relative to control; assay type: functional; set-up: scale not given: the % may be the effect or the level left
Procedure, shortened: (§5)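 Log-phase P. gingivalis ATCC 33277 was grown anaerobically in hemin/menadione-supplemented BHI, 10^8 cells/well, and treated for 24 h (DMSO vehicle). […] Derivatives: six independent replicates; controls: 42 replicates.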

Porphyromonas gingivalis [12] = test: Antibacterial activity against Porphyromonas gingivalis ATCC 33277 assessed as growth inhibition at 50 uM measured after 24 hrs by WST-1 assay relative to control; assay type: functional; set-up: scale not given: the % may be the effect or the level left; procedure, shortened: as §5
Porphyromonas gingivalis [13] = test: Antibiofilm activity against Porphyromonas gingivalis ATCC 33277 assessed as inhibition of biofilm at 100 uM measured after 48 hrs by safranin staining relative to control; assay type: functional; set-up: scale not given: the % may be the effect or the level left; procedure, shortened: as §2
HEK293 = test: Cytotoxicity against HEK293 cells assessed as cell survival rate upto 31.3 microg/ml measured after 24 hrs by resazurin dye based analysis; assay type: functional; conditions: Homo sapiens, dose <= 31.3 µg/ml; procedure, shortened: as §4
[14] = Hemolytic activity in mouse RBC at 100 uM incubated for 1 hr; assay type: toxicity, cell-based, Erythrocyte; conditions: mouse red blood cells (erythrocytes), read-out: Activity
Procedure, shortened: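 Murine red blood cells were incubated 1 h at 37 °C with compounds at 3.13–100 μM. PBS served as the negative control and Triton X-100 (1% v/v) as the 100% hemolysis reference.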

Fusobacterium nucleatum = test: Antibacterial activity against Fusobacterium nucleatum ATCC 25586 assessed as growth inhibition at 100 uM measured after 24 hrs by WST-1 assay relative to control; assay type: functional; set-up: scale not given: the % may be the effect or the level left
Procedure, shortened: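 F. nucleatum ATCC 25586 was grown anaerobically in hemin/menadione-supplemented BHI to log phase, 10^8 cells/well. Treatment was 1, 10 or 100 μM for 24 h. WST-1 absorbance at 405 nm was read 30 min after reagent addition. % inhibition was calculated vs medium-only cultures, six independent replicates. Controls: DMSO, tetracycline 2.81 μM.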

Actinomyces naeslundii = test: Antibacterial activity against Actinomyces naeslundii ATCC 49340 assessed as growth inhibition at 100 uM measured after 24 hrs by WST-1 assay relative to control; assay type: functional; set-up: scale not given: the % may be the effect or the level left
Procedure, shortened: (§6)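 A. naeslundii ATCC 49340 (anaerobic) and S. sanguinis ATCC 10556 (aerobic) were grown in BHI with 5 μg/mL hemin and 1 μg/mL menadione to log phase, 10^8 cells/well. They were exposed to 1, 10 or 100 μM for 24 h, then WST-1 was added. […] Controls: DMSO, penicillin/streptomycin 1X.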

Streptococcus sanguinis = test: Antibacterial activity against Streptococcus sanguinis ATCC 10556 assessed as growth inhibition at 100 uM measured after 24 hrs by WST-1 assay relative to control; assay type: functional; set-up: scale not given: the % may be the effect or the level left; procedure, shortened: as §6
Porphyromonas gingivalis [15] = test: Antibacterial activity against Porphyromonas gingivalis ATCC 33277 assessed as growth inhibition at 10 uM measured after 24 hrs by WST-1 assay relative to control; assay type: functional; set-up: scale not given: the % may be the effect or the level left; procedure, shortened: as §5
Porphyromonas gingivalis [16] = test: Antibacterial activity against Porphyromonas gingivalis ATCC 33277 assessed as growth inhibition at 1 uM measured after 24 hrs by WST-1 assay relative to control; assay type: functional; set-up: scale not given: the % may be the effect or the level left; procedure, shortened: as §5

CCCCn1cc(Cc2ccc(OC)c(C(=O)NS(=O)(=O)c3ccccc3F)c2)c2cc([N+](=O)[O-])ccc21
Activity (Erythrocyte): <= 25%

COc1ccc(Cc2cn(C)c3ccc([N+](=O)[O-])cc23)cc1C(=O)NS(=O)(=O)c1ccccc1Cl
Activity (Porphyromonas gingivalis [1]): 61% | Activity (Porphyromonas gingivalis [2]): 100% | Activity (Porphyromonas gingivalis [3]): Active | Activity (Porphyromonas gingivalis [4]): 58% | Activity (Porphyromonas gingivalis [5]): 55% | Activity (Porphyromonas gingivalis [6]): 53% | Activity [7]: 9% | Activity [8]: 5% | Activity [9]: Toxic | Activity (HepG2): >76% | Activity (Porphyromonas gingivalis [10]): Active

COc1cc(C(=O)NS(=O)(=O)c2ccccc2C)ccc1Cc1cn(C)c2ccc(NC(=O)OC3CCCC3)cc12 [ZAFIRLUKAST]
Activity (Porphyromonas gingivalis [11]): 74% | Activity (Porphyromonas gingivalis [12]): 88% | Activity (Porphyromonas gingivalis [13]): 58% | Activity (HEK293): Not toxic | hemolysis at 1 h, 100 µM [14]: 72%

COc1ccc(Cc2cn(C)c3ccc([N+](=O)[O-])cc23)cc1C(=O)NS(=O)(=O)c1c(F)cccc1F
Activity (Porphyromonas gingivalis [1]): 61% | Activity (Fusobacterium nucleatum): 76% | Activity (Actinomyces naeslundii): 40% | Activity (Streptococcus sanguinis): 40% | Activity (Porphyromonas gingivalis [2]): 100%

COc1ccc(Cc2cn(C)c3ccc([N+](=O)[O-])cc23)cc1C(=O)NS(=O)(=O)c1ccccc1F
Activity (Porphyromonas gingivalis [1]): 61% | Activity (Porphyromonas gingivalis [2]): 100% | Activity (Porphyromonas gingivalis [3]): 96% | Activity (Porphyromonas gingivalis [5]): 52% | Activity (HepG2): >76%

CCCn1cc(Cc2ccc(OC)c(C(=O)NS(=O)(=O)c3ccccc3F)c2)c2cc([N+](=O)[O-])ccc21
Activity (Erythrocyte): <= 25%

CCn1cc(Cc2ccc(OC)c(C(=O)NS(=O)(=O)c3ccc([N+](=O)[O-])cc3)c2)c2cc([N+](=O)[O-])ccc21
Activity (Porphyromonas gingivalis [15]): 77% | Activity (Porphyromonas gingivalis [16]): 6% | Activity (Porphyromonas gingivalis [2]): 100% | Activity (Porphyromonas gingivalis [3]): 19%
